{"data": "Measurements collected from several papers", "target": "Serine/threonine-protein kinase MARK2 (MARK2, Homo sapiens, UniProt Q7KZI7)", "note": "Each line is one published result; the experiments were not run side by side."}
{"SMILES": "O=C(Nc1cccnn1)N1CC(C/C=C/c2cncc(Oc3ccc(C(F)(F)F)cn3)n2)C1", "assay": "cell-free assay, competition with immobilised ligand", "setting": "1 µM", "quantity": "remaining binding", "result": "80%"}
{"SMILES": "O=C1Nc2ccc(Cl)cc2C1=Cc1cc(Cl)c(O)c(Cl)c1", "assay": "cell-free assay", "setting": "0.5 µM", "quantity": "remaining signal", "result": "79.7%"}
{"SMILES": "CN1CC(Oc2cnc(C#N)cc2-c2ccn3nc(NC(=O)C4CC4)cc3c2)C1", "assay": "enzyme activity, inhibitor", "setting": "1 µM", "quantity": "inhibition", "result": "-1%"}
{"SMILES": "CN1CCN(c2cnc3c(C4CCN(C(=O)c5ccc(OC(F)(F)F)cc5N)CC4)ncnc3c2)CC1", "assay": "cell-free assay, competition with immobilised ligand", "setting": "1 µM", "quantity": "remaining binding", "result": "100%"}
{"SMILES": "COc1cccc2c(NCc3ccccc3)nc(-n3c(N)nc4ccccc43)nc12", "assay": "target engagement in cells, inhibitor, chemoproteomics", "setting": "20 mM", "quantity": "inhibition", "result": "-7.2%"}
{"SMILES": "c1cc(CN2CCOCC2)cc(Nc2ncc(C3CC3)c(NCCc3c[nH]cn3)n2)c1", "assay": "enzyme activity, inhibitor, radiometric", "setting": "1 µM", "quantity": "remaining activity", "result": "14%"}
{"SMILES": "Cc1cc(NC(=O)c2cccc3cc(-c4cccc5[nH]nc(N)c45)ccc23)ccc1F", "assay": "enzyme activity, inhibitor", "setting": "0.1 µM", "quantity": "activity vs control", "result": "94%"}
{"SMILES": "O=C(NCCCNc1nc(Nc2cccc(NC(=O)N3CCCC3)c2)ncc1C1CC1)C1CCC1", "assay": "enzyme activity, inhibitor, radiometric", "setting": "1 µM", "quantity": "remaining activity", "result": "6%"}
{"SMILES": "CN(C)C(=O)Cn1cc(-c2nc(C3(c4ccc(-c5cnc(N)nc5)cc4)CC3)no2)cn1", "assay": "cell-free assay, competition with immobilised ligand", "setting": "1 µM", "quantity": "remaining binding", "result": "92%"}
{"SMILES": "NS(=O)(=O)c1ccc(CNc2nc(Nc3cccc(CN4CCOCC4)c3)ncc2C2CC2)cc1", "assay": "enzyme activity, inhibitor, radiometric", "setting": "1 µM", "quantity": "remaining activity", "result": "98%"}
{"SMILES": "CCCCN(CCCC)C(=O)CN1C[C@@H](c2cc(OC)c3c(c2)OCO3)[C@H](C(=O)O)[C@H]1CC(C)(C)CCC", "assay": "cell-free assay, competition with immobilised ligand", "setting": "1 µM", "quantity": "remaining binding", "result": "100%"}
{"SMILES": "O=C(Nc1cccc(Nc2ncc(Br)c(NCCc3cnc[nH]3)n2)c1)N1CCCC1", "assay": "enzyme activity, inhibitor, radiometric", "setting": "1 µM", "quantity": "remaining activity", "result": "5%"}
{"SMILES": "N#CCCc1ccc2c(c1)-c1[nH]c3ccc([N+](=O)[O-])cc3c1CC(=O)N2", "assay": "cell-free assay", "setting": "0.5 µM", "quantity": "remaining signal", "result": "65.5%"}
{"SMILES": "NS(=O)(=O)c1ccc(CNc2nc(Nc3cccc(CN4CCOCC4)c3)ncc2Br)cc1", "assay": "enzyme activity, inhibitor, radiometric", "setting": "1 µM", "quantity": "remaining activity", "result": "65%"}
{"SMILES": "CNC(=O)c1cc(Oc2ccc(NC(=O)Nc3ccc(Cl)c(C(F)(F)F)c3)cc2)ccn1", "assay": "enzyme activity, inhibitor", "setting": "0.3 µM", "quantity": "inhibition", "result": "28%"}
{"SMILES": "FC(F)(F)Oc1cccc(-c2cnc3ccc(-c4ccncc4)nn23)c1", "assay": "enzyme activity, inhibitor, radiometric", "setting": "5 µM", "quantity": "activity vs control", "result": "99%"}
{"SMILES": "Cc1nn(CC(F)(F)F)cc1Nc1ncc(C2CC2)c(NCc2ccc(S(N)(=O)=O)cc2)n1", "assay": "enzyme activity, inhibitor, radiometric", "setting": "1 µM", "quantity": "remaining activity", "result": "100%"}
{"SMILES": "Oc1cccc(-c2nc(N3CCOCC3)c3oc4ncccc4c3n2)c1", "assay": "cell-free assay", "setting": "0.5 µM", "quantity": "remaining signal", "result": "92.9%"}
{"SMILES": "Cc1nn(CC(F)(F)F)cc1Nc1ncc(C2CC2)c(NCCCNC(=O)C2CCC2)n1", "assay": "enzyme activity, inhibitor, radiometric", "setting": "1 µM", "quantity": "remaining activity", "result": "93%"}
{"SMILES": "CS(=O)(=O)N1CCCC(NC(=O)[C@H](CCC2CCCCC2)NC(=O)c2ccc(CNC(=O)c3cnc4ccccn34)cc2)C1 (stereo partly drawn)", "assay": "cell-free assay, competition with immobilised ligand", "setting": "0.1 µM", "quantity": "remaining binding", "result": "100%"}
{"SMILES": "Cc1ccc(Nc2nccc(N(C)c3ccc4c(C)n(C)nc4c3)n2)cc1S(N)(=O)=O", "assay": "enzyme activity, inhibitor", "setting": "10 µM", "quantity": "inhibition", "result": "16%"}
{"SMILES": "O=C(Nc1cnc(Oc2ccc(F)cc2)nc1)N1CCc2ncccc2[C@@H]1c1ccc(F)cc1", "assay": "cell-free assay, competition with immobilised ligand", "setting": "1 µM", "quantity": "remaining binding", "result": "90%"}
{"SMILES": "COc1cc2ncnc(Nc3ccc(Oc4ccccc4)c(C)c3C)c2cc1OC", "assay": "enzyme activity, inhibitor", "setting": "1 µM", "quantity": "inhibition", "result": "6%"}
{"SMILES": "CC(=O)N1CCC(c2ccc(C(=O)NC3=NCCN3)cc2C(F)(F)F)CC1", "assay": "cell-free assay, competition with immobilised ligand", "setting": "1 µM", "quantity": "remaining binding", "result": "100%"}
{"SMILES": "Cc1ccc(NC(=O)c2ccc(C)c(C(F)(F)F)c2)cc1C#Cc1nn(C2CCC(O)CC2)c2ncnc(N)c12 (stereo not drawn)", "assay": "cell-free assay", "setting": "10 µM", "quantity": "remaining signal", "result": "98%"}
{"SMILES": "c1ccc(CNc2nc(N3CCOc4ccccc43)nc3c2CCCC3)cc1", "assay": "target engagement in cells, inhibitor, chemoproteomics", "setting": "20 mM", "quantity": "inhibition", "result": "-11.2%"}
{"SMILES": "O=C(NCCCNc1nc(Nc2cccc(NC(=O)N3CCCC3)c2)ncc1Br)C1CCC1", "assay": "enzyme activity, inhibitor, radiometric", "setting": "1 µM", "quantity": "remaining activity", "result": "2%"}
{"SMILES": "C[C@@H]1CN(c2cc(-c3nn(C)c4ccc(OC5(C)CC5)cc34)ncn2)C[C@H](C)O1", "assay": "cell-free assay, competition with immobilised ligand", "setting": "1 µM", "quantity": "remaining binding", "result": "89%"}
{"SMILES": "CN(C)C1CCN(CC#Cc2nn(C3CCCC3)c3nc(NCc4ccccc4)ncc23)C1 (stereo not drawn)", "assay": "enzyme activity, inhibitor, FRET", "setting": "1 µM", "quantity": "inhibition", "result": "3%"}
{"SMILES": "CNc1cc(Oc2cc(C(=O)Nc3cc(N4CCN(C)CC4)cc(C(F)(F)F)c3)ccc2C)ncn1", "assay": "target engagement in cells, inhibitor, chemoproteomics", "system": "Huh-7", "setting": "1 µM", "quantity": "inhibition", "result": "-25.4%"}
